Assay outcomes from PubChem.
KCNK9 block = KCNK9 potassium channel inhibitors, primary screen, HEK293 cells, thallium flux. FluxOR thallium flux fluorescence; hits give low values. B-score at 10 µM. 310,000 compounds, 1.2% hits;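 active means ratio B-score over 3 SD below the library mean, with starting fluorescence within 5 SD of its mean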;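 further: negative B-score means less thallium flux so channel inhibition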
Target sequence (Q9NPC2 whole entry, looked up): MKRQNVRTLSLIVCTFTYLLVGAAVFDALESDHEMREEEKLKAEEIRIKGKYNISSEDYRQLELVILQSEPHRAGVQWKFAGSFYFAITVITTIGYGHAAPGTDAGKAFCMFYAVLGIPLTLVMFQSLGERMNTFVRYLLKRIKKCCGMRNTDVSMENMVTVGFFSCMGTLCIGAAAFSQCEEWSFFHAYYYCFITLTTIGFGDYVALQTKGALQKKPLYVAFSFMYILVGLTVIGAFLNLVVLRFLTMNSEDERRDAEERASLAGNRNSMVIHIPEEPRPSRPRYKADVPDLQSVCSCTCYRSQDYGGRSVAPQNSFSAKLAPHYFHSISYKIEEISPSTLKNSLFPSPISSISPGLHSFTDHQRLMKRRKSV
KCNQ1 act = potentiators or activators of KCNQ1 channel, primary screen, cell-based, thallium flux, high-throughput | Potassium voltage-gated channel subfamily KQT member 1 (Homo sapiens), P51787 | CHO-K1 KCNQ1, thallium flux FluxOR fluorescence; hits give high values | B-score at 10 µM | 310,000 compounds, 0.35% hits | AID 2648, 2010;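 active means fluorescence ratio B-score, a plate-corrected score, at least three library SD, with initial intensity B-score within 5 SD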
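Assay system: stable KCNQ1 CHO-K1 line; medium: assay buffer, equal DMSO in all wells; timing: 90 min dye loading and 20 min compound exposure, both at room temperature; technique: kinetic FluxOR thallium fluorescence, 10-s 1-Hz baseline, 110-s post-stimulus read; read-out basis: B score of baseline-normalized fluorescence ratio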
KCNQ1 inh = inhibitors of human KCNQ1 channel, primary screen, cell-based, thallium flux, high-throughput. Potassium voltage-gated channel subfamily KQT member 1 (Homo sapiens), P51787. CHO-K1 KCNQ1, FluxOR thallium flux fluorescence; hits give high values. B-score at 10 µM. 310,000 compounds, 1.3% hits. AID 2642, 2010;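 active means compounds whose thallium flux B-score, printed positive for inhibition, exceeds three library SD while starting fluorescence stays within three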;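 further: channel opened by potassium depolarization with thallium stimulus after 20 min compound exposure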
KCNK3 block = human KCNK3 channel inhibitors, primary screen, CHO cells, FluxOR thallium flux, B-score. Potassium channel subfamily K member 3 (Homo sapiens), O14649. FluxOR fluorescence; hits give low values. B-score at 10 µM. 340,000 compounds, 0.84% hits. AID 602410, 2012;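 active means B-score under library mean minus 4 SD, starting fluorescence ratio at most library mean plus 5 SD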;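 further: more negative B-score means stronger inhibition of thallium flux through KCNK3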
hERG protect = hERG rescue from dofetilide block, primary screen, cell-based, CHO-hERG, FluxOR thallium flux, dofetilide IC70; Voltage-gated inwardly rectifying potassium channel KCNH2 (Homo sapiens), Q12809; dofetilide IC70 present; activation (rescue from dofetilide block), less the hit threshold, % at 10 µM; 310,000 compounds, 0.51% hits;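 active means activation above the mean of controls blocked by dofetilide plus 5 SD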;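 further: thallium influx through hERG after potassium depolarization seen as dye fluorescence rise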
Kir21 block = inhibitors of mouse Kir2.1 inward-rectifier potassium channel; Inward rectifier potassium channel 2 (Mus musculus), P35561; HEK293-Kir2.1, FluxOR thallium flux fluorescence; hits give low values; B-score at 10 µM; 310,000 compounds, 0.85% hits; AID 1672, 2009;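 active means fluorescence ratio B-score at or below minus 3 SD of library scores, with starting-brightness B-score within 2 SD, cut at about -4.2 in these data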;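 further: channel flux triggered by added potassium and thallium sulfate stimulus; B-score of peak minus minimum fluorescence over baseline after thallium stimulus; more negative B-score means stronger Kir2.1 block with less thallium influx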
KCNK9 inh conf = KCNK9 potassium channel inhibitors, confirmation, HEK293 cells, thallium flux, duplicate; 4,900 compounds, 43% hits; FluxOR thallium flux fluorescence; shares compounds with KCNK9 block; inhibition, % at 10 µM;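 active means thallium signal inhibited by more than 5 SD of the compound-free buffer control wells, on both duplicate plates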
Kir2-1 spec = mouse Kir2.1 channel inhibition, confirmation, selectivity assay for KCNK9 modulator project, cell-based, HEK293, thallium flux | shares compounds with KCNK9 block | Kir2.1 cells, FluxOR thallium flux fluorescence | inhibition, % at 10 µM | 4,900 compounds, 4% hits | AID 492993, 2010;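 active means thallium signal drop more than 5 SD beyond the mean of the no-compound control wells, seen in both duplicate plates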;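 further: signal is fluorescence rise after thallium addition divided by baseline fluorescence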
KCNK9 uninduced = thallium flux in non-induced HEK293 cells, confirmation, counter-screen for KCNK9 inhibitor project, cell-based, second counter screen, non-induced KCNK9-HEK293 | shares compounds with KCNK9 block | FluxOR thallium flux | inhibition, % at 10 µM | 4,900 compounds, 40% hits;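 active means thallium signal drop beyond 5 SD of the untreated control mean, on both duplicate plates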
A number is an active result. A selection: hits, their analogues and other compounds. The true share with any hit is near 3.7%.

`CCCCNC(=O)CCSc1ccc(C)cc1` gave KCNK9 block inactive, KCNQ1 act inactive, KCNQ1 inh inactive, KCNK3 block inactive, hERG protect inactive and Kir21 block inactive.
Screening COc1ccc([N+](=O)[O-])cc1-c1[nH]c(-c2ccc(C(=O)O)cc2)nc1-c1ccccc1 returned KCNK9 block inactive, KCNQ1 act inactive, KCNQ1 inh inactive, KCNK3 block inactive, hERG protect inactive and Kir21 block inactive.
For Cc1cccc(-n2c(Cc3ccccc3)nnc2SCc2ccc([N+](=O)[O-])cc2)c1 the results were KCNK9 block -14, KCNQ1 act inactive, KCNQ1 inh inactive, KCNK3 block inactive, hERG protect inactive, Kir21 block inactive, KCNK9 inh conf inactive, Kir2-1 spec inactive and KCNK9 uninduced 41%.
For COc1ccc(C(=O)CC(=O)C(=O)Nc2cc(Cl)c(OC)cc2OC)cc1 the results were KCNK9 block inactive, KCNQ1 act inactive, KCNQ1 inh inactive, KCNK3 block inactive, hERG protect inactive and Kir21 block inactive.
O=C(Cn1c(=O)c2c(ncn2Cc2ccccc2)n(Cc2ccccc2)c1=O)N1CCCC1 was read as KCNK9 block inactive, KCNQ1 act inactive, KCNQ1 inh inactive, KCNK3 block inactive, hERG protect inactive and Kir21 block inactive.
For CN1c2ccccc2C(C)(C)[C@]12C=Cc1cc(O)ccc1O2 the results were KCNK9 block inactive, KCNQ1 act inactive, KCNQ1 inh 13, KCNK3 block inactive, hERG protect inactive, Kir21 block -5.86, KCNK9 inh conf inactive, Kir2-1 spec 33.0% and KCNK9 uninduced inactive.
NC(=S)n1[nH]c(-c2ccc([N+](=O)[O-])cc2)c(N=Nc2ccc(O)cc2)c1=O was read as KCNK9 block inactive, KCNQ1 act inactive, KCNQ1 inh inactive, KCNK3 block inactive, hERG protect inactive and Kir21 block inactive.
`Cc1ccc2nc(NC(=S)NC(=O)c3ccco3)sc2c1` gave KCNK9 block inactive, KCNQ1 act 57, KCNQ1 inh inactive, KCNK3 block inactive, hERG protect 35.5, Kir21 block inactive, KCNK9 inh conf inactive, Kir2-1 spec inactive and KCNK9 uninduced inactive.
For Cc1ccc(C(C)C)c(OCc2nn(CC(=O)c3ccc(OC(F)F)cc3)c3[n+]2CCCCC3)c1 the results were KCNK9 block -8.4, KCNQ1 act inactive, KCNQ1 inh 9, KCNK3 block inactive, hERG protect inactive, Kir21 block inactive, KCNK9 inh conf 51%, Kir2-1 spec inactive and KCNK9 uninduced inactive.
COc1ccc(Sc2nnc(Cc3ccccc3)c3ccccc23)cc1 was read as KCNK9 block -15, KCNQ1 act inactive, KCNQ1 inh inactive, KCNK3 block inactive, hERG protect inactive, Kir21 block inactive, KCNK9 inh conf inactive, Kir2-1 spec inactive and KCNK9 uninduced 27%.
For CN1C(=O)C(O)(C2CCCCCC2=O)c2ccccc21 (stereo not drawn) the results were KCNK9 block inactive, KCNQ1 act inactive, KCNQ1 inh inactive, KCNK3 block inactive, hERG protect inactive and Kir21 block inactive.
COc1cc(C)ccc1N(CCCN1C(=O)c2cccc3cccc(c23)C1=O)C(=O)c1cccs1 was read as KCNK9 block -14, KCNQ1 act inactive, KCNQ1 inh inactive, KCNK3 block inactive, hERG protect inactive, Kir21 block inactive, KCNK9 inh conf 80%, Kir2-1 spec inactive and KCNK9 uninduced 34%.
`O=[N+]([O-])c1cccc2ccc(/C=C/c3ccc(F)cc3)nc12` gave KCNK9 block -13.4, KCNQ1 act inactive, KCNQ1 inh inactive, KCNK3 block inactive, hERG protect inactive, Kir21 block inactive, KCNK9 inh conf 48.0%, Kir2-1 spec inactive and KCNK9 uninduced 31.5%.
`Cc1ccc2[nH]c(=O)c(C(c3nnnn3C3CCCC3)N(Cc3cccnc3)Cc3ccco3)cc2c1` (stereo not drawn) gave KCNK9 block inactive, KCNQ1 act inactive, KCNQ1 inh inactive, KCNK3 block inactive, hERG protect inactive and Kir21 block inactive.
`CCOC(=O)[C@@H]1CSCCS(=O)(=O)N1Cc1ccccc1Br` gave KCNK3 block inactive.
Screening COc1ccc(CC(=O)NNC(=O)c2ccc(NC(C)=O)cc2)cc1 returned KCNK9 block inactive, KCNQ1 act inactive, KCNQ1 inh inactive, KCNK3 block inactive, hERG protect inactive and Kir21 block inactive.
C/C(CCc1ccccc1)=N/NC(=O)C(=O)NCc1ccccc1 was read as KCNK9 block inactive, KCNQ1 act inactive, KCNQ1 inh inactive, KCNK3 block inactive, hERG protect inactive and Kir21 block inactive.
CN(Cc1cnccn1)Cc1cn(Cc2ccccc2)nc1-c1ccc2c(c1)OCO2 was read as KCNK9 block inactive, KCNQ1 act inactive, KCNQ1 inh inactive, KCNK3 block inactive, hERG protect inactive, Kir21 block inactive, KCNK9 inh conf inactive, Kir2-1 spec inactive and KCNK9 uninduced inactive.
For COc1ccc(/C=C2\SC(=S)N(NS(=O)(=O)c3ccccc3)C2=O)c(OC)c1 the results were KCNK9 block inactive, KCNQ1 act 19, KCNQ1 inh inactive, KCNK3 block inactive, hERG protect inactive, Kir21 block inactive, KCNK9 inh conf inactive, Kir2-1 spec inactive and KCNK9 uninduced inactive.
O=C(NC1CCCCC1)N1CCN(c2nc(-c3ccccc3)cs2)CC1 was read as KCNK9 block inactive, KCNQ1 act inactive, KCNQ1 inh inactive, KCNK3 block inactive, hERG protect inactive and Kir21 block inactive.
